Screening results deposited in PubChem by The Scripps Research Institute Molecular Screening Center.
V1aR counter – agonists of human V1a receptor, primary screen, counter-screen for OXTR agonist project, fluorescence, CHO-V1R cells; Fluo-8 calcium fluorescence, agonist mode; 0% DMSO, 100% 3 nM vasopressin; Vasopressin V1a receptor (Homo sapiens), P37288; AID 2797, 2010; 0.25% of 320,000 active; activation, % at 3 µM;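 active = activation above the mean activation of all tested compounds plus 3 SD, per screening run, cut at about 20% in these data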;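 note: signal is peak over basal fluorescence ratio across a 100 second FLIPR read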
OX1R antag-1 – OX1R (HCRTR1) antagonists, primary screen, fluorescence, CHO/OX1R cells, Fluo-8 calcium, orexin A. 0.43% of 330,000 active. AID 434989, 2010. Fluo-8 calcium fluorescence. inhibition, % at 5 µM;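 active = inhibition above its plate's threshold, mean inhibition of all tested compounds on the plate plus 3 SD, cut at about 37% in these data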;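 note: 0% = orexin A challenge wells and 100% = SB-334867-A antagonist wells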
CHO parental Ca – ATP-evoked calcium signal inhibitors, parental CHO, primary screen, counter-screen for OX1R antagonist project, cell-based, fluorescence, Fluo-8 calcium dye; parental CHO-K1, ATP-induced calcium, Fluo-8 fluorescence; 0.63% of 330,000 active; inhibition, % at 5.6 µM;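 active = inhibition above that plate's mean sample inhibition plus 3 SD, cut at about 26% in these data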;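 note: 0% = ATP-challenged DMSO wells and 100% = DMSO wells without ATP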
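Material: Parental CHO cells | Reagent: ATP | Compound dosing: Single nominal dose of 5.6 µM per compound | Detection: Intracellular calcium via Fluo-8 no-wash fluorescent dye | Read-out: % inhibition of ATP-induced calcium mobilization | Benchmarks: Low control ATP plus DMSO, high control DMSO only | Replicates: Singlicate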
OXTR agonist – human OXTR agonists, primary screen, fluorescence, CHO-OTR cells, Fluo-8 calcium. Oxytocin receptor (Homo sapiens), P30559. Fluo-8 calcium fluorescence; normalized: DMSO 0%, oxytocin 100%. activation, % at 3 µM. 0.32% of 320,000 active. AID 2435, 2010;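 active = activation above the mean of all tested compounds plus 3 SD, cutoff set per screening run, cut at about 20% in these data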;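 note: peak over basal fluorescence ratio from a 100 s FLIPR kinetic read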
Target sequence (P30559 whole entry, looked up): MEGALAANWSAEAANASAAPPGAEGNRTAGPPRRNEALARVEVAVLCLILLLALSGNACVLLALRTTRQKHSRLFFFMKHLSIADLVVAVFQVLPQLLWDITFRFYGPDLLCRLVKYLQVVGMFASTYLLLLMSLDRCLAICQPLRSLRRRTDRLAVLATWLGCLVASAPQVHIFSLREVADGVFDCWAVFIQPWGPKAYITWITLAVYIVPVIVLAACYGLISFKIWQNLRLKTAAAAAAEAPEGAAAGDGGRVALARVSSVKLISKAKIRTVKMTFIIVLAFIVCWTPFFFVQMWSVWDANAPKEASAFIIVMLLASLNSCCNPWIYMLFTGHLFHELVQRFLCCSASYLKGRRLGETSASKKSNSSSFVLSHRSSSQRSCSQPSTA
OX1R antag-2 – antagonists of human orexin 1 receptor (OX1R); Orexin/Hypocretin receptor type 1 (Homo sapiens), O43613; OX1R-expressing cells, FRET antagonist read-out; 1.8% of 330,000 active; inhibition, % at 6.6 µM; in the data active = inhibition mostly above about 38%, no sharp cut-off; inactive = mostly below about 40%;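 note: 0% = agonist challenge alone and 100% = reference antagonist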
OXTR potentiator – human OXTR potentiators, primary screen, fluorescence, CHO-OTR cells, Fluo-8 calcium; Oxytocin receptor (Homo sapiens), P30559; Fluo-8 calcium fluorescence, potentiator mode; 0% = oxytocin EC15, 100% = EC100; activation, % at 3 µM; 0.061% of 320,000 active;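 active = activation above that plate's cutoff, the mean activation of tested compounds plus 3 SD, cut at about 6.6% in these data, passing the limit was not always enough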;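 note: 100% uses oxytocin at 75 nM as the full agonist control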
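Assay system: CHO cell line stably expressing human OTR. Reagent: EC15 oxytocin agonist. Dosing: single dose, 3.0 µM nominal final compound concentration. Timing: compound 6 min at room temperature before oxytocin, 100 s read. Signal: kinetic Fluo-8 calcium fluorescence. Controls: oxytocin EC15 low and EC100 high.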
OX1R Fluo8 conf – OX1R (HCRTR1) antagonists, confirmation, fluorescence, CHO/OX1R cells, Fluo-8 calcium, orexin A; shares compounds with OX1R antag-1; orexin A calcium Fluo-8 fluorescence; inhibition, % at 5 µM; 38% of 1,100 active; in the data active = inhibition above about 29%;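 note: 0% = agonist challenge alone and 100% = reference antagonist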
CHO Ca counter – ATP-evoked calcium inhibition in parental CHO, counter-screen for OX1R antagonist project, cell-based, fluorescence, CHO-K1, triplicate. inhibition, % at 5.6 µM. ATP-induced calcium, Fluo-8 fluorescence. 9.3% of 1,100 active. shares compounds with OX1R antag-1. AID 492965, 2010;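 active = inhibition above a per-plate limit, the mean inhibition of that plate's test compounds plus 3 SD, cut at about 25% in these data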;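 note: 0% = ATP challenge with DMSO and 100% = DMSO without ATP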
OX1R HTRF confirm – OX1R (HCRTR1) antagonists, confirmation, cell-based, HTRF. inhibition, % at 6.6 µM. OX1R-expressing cells, HTRF antagonist assay. shares compounds with OX1R antag-2. 49% of 1,800 active; in the data active = inhibition above about 55%;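 note: CHO cells expressing OX1R stimulated with orexin A at about EC80; 0% = agonist challenge alone and 100% = reference antagonist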
CHO-K1 HTRF – signal inhibition in parental CHO-K1 cells, counter-screen for OX1R antagonist project, cell-based, HTRF; HTRF counterscreen; AID 493232, 2011; 48% of 1,800 active; shares compounds with OX1R antag-2; inhibition, % at 6.6 µM; in the data active = inhibition above about 17%;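 note: 0% = agonist challenge with vehicle and 100% = vehicle alone without agonist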
The depositor's hits bear a star; nt = no result given. The list is not random: actives were taken first. Their share in the collection is about 2.7%.

SMILES	V1aR counter	OX1R antag-1	CHO parental Ca	OXTR agonist	OX1R antag-2	OXTR potentiator	OX1R Fluo8 conf	CHO Ca counter	OX1R HTRF confirm	CHO-K1 HTRF
CCOC(=O)c1c(-c2ccccc2)c2cc(OC)ccc2n1CCCN(C)C	2.8	-22.6	1.2	1.0	2.3	-14.7	nt	nt	nt	nt
Cc1cc(C)n(CCC(=O)N/N=C/c2c(O)ccc3ccccc23)n1	5.3	-38.2	-31.2	1.7	25.9	-5.0	nt	nt	nt	nt
CC1Sc2ccc(S(=O)(=O)N3CCC(C(=O)NCc4ccc(Cl)cc4)CC3)cc2NC1=O (stereo unspecified)	7.1	-6.4	1.9	4.1	4.7	-7.4	nt	nt	nt	nt
COc1cccc(OC)c1C(=O)OCc1c(-c2ccccc2)ncc2ccccc12	-1.1	-12.3	-19.6	-1.2	15.7	-4.0	nt	nt	nt	nt
CCCN(CC(=O)Nc1ccccc1OC)C(=O)CSc1ccc(Br)cc1C	0.4	53.7*	-23.6	-0.8	57.8*	-7.5	21.9	-10.9	72.8*	4.0
O=C(Nc1cccc(-c2nc3ccccc3s2)c1)c1ccc2c(c1)OCO2	-0.2	44.2*	-18.9	0.7	86.7*	-6.2	25.3	-6.3	94.1*	14.6
COc1ccccc1N(CC(=O)NCCC1=CCCCC1)S(=O)(=O)c1ccccc1	-1.3	62.8*	-34.4	-1.8	84.9*	-10.7	45.1*	-20.2	86.9*	0.5
Cc1occc1-c1nnc(SCC(=O)NCCc2ccccc2)n1C(C)c1ccccc1 (stereo unspecified)	0.2	63.7*	-31.0	-2.1	83.3*	-0.2	29.6*	-7.9	77.1*	-4.4
COC(=O)CCC(=O)OC1(C)C(=O)C=C2C=C(C3CC3)N(CC3CC3)C=C2C1=O (stereo unspecified)	1.8	-14.4	-16.4	2.4	36.8	-1.7	nt	nt	nt	nt
CN(Cc1ccccc1)C(=O)c1[nH]cnc1C(=O)N[C@@H](Cc1ccccc1)C(=O)OC(C)(C)C	-0.8	35.1	-28.1	-1.1	76.8*	-5.2	42.8*	-11.3	77.2*	1.5
CC(CSc1nc2ccccc2s1)Cn1c(N2CCCC2)nc2c1c(=O)[nH]c(=O)n2C (stereo unspecified)	-1.4	60.5*	-19.1	-2.0	93.5*	4.9	35.4*	-17.8	86.9*	-1.9
CCOC(=O)c1[nH]c2ccccc2c1NC(=O)c1ccc(Br)o1	-1.5	101.1*	-13.2	-1.7	99.3*	-2.7	34.2*	-2.5	89.9*	9.2
O=[N+]([O-])c1ccc(-n2nncc2-c2ccccc2)cc1	-0.1	-16.0	0.0	-1.2	29.4	-11.4	nt	nt	nt	nt
COc1ccc(-n2nc([N+](=O)[O-])c(=NCCc3ccc(C)cc3)n2O)cc1	-0.4	-41.5	-21.8	-2.2	33.8	-3.0	nt	nt	nt	nt
Cc1ccc2sc3ccc(NC(=O)c4ccccc4Cl)cc3c(=O)c2c1	0.8	36.8	-16.8	0.2	71.2*	-4.8	20.7	4.5	72.1*	18.2*
COc1ncnc2sc(-c3ccccc3)cc12	-0.2	-20.9	0.0	-1.7	0.0	-4.5	nt	nt	nt	nt
COc1cc(/C=N/NC(=O)c2ccccc2O)ccc1OC(=O)CC1SC(=O)NC1=O (stereo unspecified)	-0.1	-22.1	-4.5	0.4	96.5*	1.8	nt	nt	15.6	7.1
O=C(CSc1nc2ncc(Br)cc2[nH]1)Nc1ccccc1-c1ccccc1	0.6	17.1	-2.3	-1.1	35.9	-5.0	nt	nt	nt	nt
CN(C)CCCNc1ccc(S(N)(=O)=O)cc1[N+](=O)[O-]	0.0	1.7	-4.0	-0.1	121.5*	0.6	nt	nt	39.3	55.5*
CCOC(=O)c1ccc(Nc2cnc3ccccc3n2)cc1	0.7	45.9*	-7.4	1.6	62.5*	-7.9	22.8	-5.4	50.3	-0.3
COc1ccc(NC(=O)COC(=O)CCc2ccccc2)c(OC)c1	3.2	-22.8	17.5	-0.8	-9.3	-0.2	nt	nt	nt	nt
COC(=O)c1c(C)[nH]c(C(=O)COC(=O)CCNS(=O)(=O)c2cccc(C(F)(F)F)c2)c1C	8.6	38.7	8.9	10.8	-0.3	-12.4	-6.3	-13.1	nt	nt
COc1cccc(/C=N/NC(=O)c2nnn(-c3nonc3N)c2CN(C)c2ccccc2)c1	5.3	52.0*	8.7	1.0	69.6*	-11.4	40.6*	-2.8	93.1*	-2.0
Cc1ccc([C@@H]2CC=C(C(=O)O)[C@H](c3cccc(Cl)c3)N2S(=O)(=O)c2ccccc2C)cc1	1.1	81.1*	1.8	-0.4	86.0*	-9.4	48.0*	-1.1	89.5*	4.0
CSc1cc(C)c(OCC(=O)Nc2ccc(NC(C)=O)cc2)c(C)c1	-0.1	27.5	-9.2	1.2	34.5	-10.5	13.8	-0.7	nt	nt
SMILES	V1aR counter	OX1R antag-1	CHO parental Ca	OXTR agonist	OX1R antag-2	OXTR potentiator	OX1R Fluo8 conf	CHO Ca counter	OX1R HTRF confirm	CHO-K1 HTRF
CN(Cc1c(C(=O)N/N=C/c2cccs2)nnn1-c1nonc1N)c1ccccc1	6.1	54.6*	-22.4	7.0	81.5*	-8.9	31.7*	0.5	89.5*	6.0
COc1ccc([N+](=O)[O-])cc1N1C(=O)c2cccc3cccc(c23)C1=O	1.6	-3.4	-1.7	-0.1	20.1	-5.6	nt	nt	nt	nt
Cc1ccc(-n2c(O)c(/C=C3/C(c4ccccc4)=Nc4ccccc43)c(=O)[nH]c2=O)cc1	2.9	-5.0	-11.2	2.1	16.2	-14.3	nt	nt	nt	nt
Cc1cc(C)n2nc(SCC(=O)N3CC(C)CC(C)C3)nc2n1 (stereo unspecified)	1.1	-21.3	-14.0	0.6	8.6	-0.5	nt	nt	nt	nt
O=C(N/N=C/C=C\c1ccccc1[N+](=O)[O-])c1cccnc1	0.9	1.3	-7.6	-1.1	14.6	-2.0	nt	nt	nt	nt
CCOc1ccc(C(C)=O)cc1CN1c2ccc(S(N)(=O)=O)cc2CC1C (stereo unspecified)	3.5	-22.6	-0.3	1.6	27.6	-8.8	nt	nt	nt	nt
COC(=O)CNC(=O)/C=C/c1cc(Br)ccc1OC	-0.3	-13.7	-5.1	-1.1	21.9	-5.5	nt	nt	nt	nt
